In ChEMBL document CHEMBL1151173, “Sesquiterpene lactones from Montanoa hibiscifolia that inhibit the transcription factor NF-kappa B” (J Nat Prod, 2004):

Legend:
Jurkat = test: Inhibition of NF-kappaB binding to DNA in TNF-alpha-stimulated human Jurkat T cells pretreated for 1 hr before TNFalpha stimulation; assay type: cell-based
Summary of the method: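 Jurkat T cells (RPMI 1640, 10% FCS, penicillin/streptomycin) were pretreated 1 h with compound at various concentrations, then stimulated 1 h with 200 U/mL TNF-α. High-salt detergent total extracts (10-20 µg protein) were incubated 25 min at room temperature with poly(dI-dC), BSA and a 33P-labeled NF-κB oligonucleotide. The EMSA value is the lowest concentration giving complete inhibition of DNA binding. Run in duplicate.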

RAW264.7 [1] = test: Cytotoxicity against mouse RAW264.7 cells by trypan blue exclusion method; assay type: cell-based
RAW264.7 [2] = test: Inhibition of NF-kappaB binding to DNA in LPS-stimulated mouse RAW264.7 cells pretreated for 1 hr before LPS stimulation

`C=C1C(=O)O[C@H]2/C=C(\C)CC/C=C(/C)C(=O)[C@H](OC(=O)[C@@]3(C)O[C@H]3C)[C@@H]12` was tested, and the Lowest concentration giving complete inhibition of NF-kappaB DNA binding (Jurkat) was 50 µM, the Activity (RAW264.7 [1]) was “Non-toxic” and the Activity (RAW264.7 [2]) was 20 µM.
For `C=C1C(=O)O[C@@H]2C3O[C@]3(C)CC/C=C(\C)CC[C@@H]12` (stereo partly specified), the Lowest concentration giving complete inhibition of NF-kappaB DNA binding (Jurkat) was 20 µM.
In the case of `C=C1C(=O)O[C@@H]2[C@H]1[C@@H](OC(=O)[C@]1(C)O[C@@H]1C)C(=O)[C@@]1(C)C=CC[C@@](C)(O)[C@@H]21`, the Lowest concentration giving complete inhibition of NF-kappaB DNA binding (Jurkat) is reported as 10 µM, the Activity (RAW264.7 [1]) is reported as “Non-toxic” and the Activity (RAW264.7 [2]) is reported as 10 µM.
With `C=C1CCC=C(C)[C@@]2(O)[C@H](OC(=O)[C@]3(C)O[C@@H]3C)[C@@H]3[C@@H](OC(=O)[C@@H]3C)[C@H]12` the Lowest concentration giving complete inhibition of NF-kappaB DNA binding (Jurkat) was 200 µM.
With `C=C1C(=O)O[C@H]2/C=C(\C)CC/C=C(/C)[C@@H](OC(=O)/C(C)=C/C)[C@H](O)[C@@H]12` the Lowest concentration giving complete inhibition of NF-kappaB DNA binding (Jurkat) was 100 µM, the Activity (RAW264.7 [1]) was “Non-toxic” and the Activity (RAW264.7 [2]) was 20 µM.
